The source made the active and inactive calls. The rule behind the calls is not given here. Square brackets hold non-standard residues; d marks the D form. Peptide text beside a SMILES is read from it. Lys(thiomyristoyl) = CCCCCCCCCCCCCC(=S)NCCCC[C@H](N)C(=O)O Bounds are passed on as bounds.

For experiment [1], the target named is T1, NAD-dependent protein deacetylase sirtuin-3, mitochondrial (Homo sapiens) (UniProt Q9NTG7).
T1 sequence (whole entry): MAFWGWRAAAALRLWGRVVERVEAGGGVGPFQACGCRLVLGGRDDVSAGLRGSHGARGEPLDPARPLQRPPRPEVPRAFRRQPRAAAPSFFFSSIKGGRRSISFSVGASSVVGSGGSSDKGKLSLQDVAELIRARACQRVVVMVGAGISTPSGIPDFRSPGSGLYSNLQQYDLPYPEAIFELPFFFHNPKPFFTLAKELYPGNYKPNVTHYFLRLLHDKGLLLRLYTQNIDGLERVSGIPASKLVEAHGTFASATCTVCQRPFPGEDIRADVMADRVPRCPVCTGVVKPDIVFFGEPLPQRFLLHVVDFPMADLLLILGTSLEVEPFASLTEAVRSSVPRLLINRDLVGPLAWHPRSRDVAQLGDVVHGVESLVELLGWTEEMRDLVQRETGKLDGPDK
Kind of experiment: Inhibition of 5-(3-((1r,4r)-4-((5S,8S,11S,14S,17S,20S,29S)-11-((1H-imidazol-4-yl)methyl)-1,33-diamino-5-carbamoyl-17-(4-(4-(4-((4-(dimethylamino)phenyl)diazenyl)phenyl)butanamido)butyl)-8,14-bis(3-guanidinopropyl)-20-methyl-7,10,13,16,19,22,25,28-octaoxo-6,9,12,15,18,21,24,27-octaazatritriacontan-29-ylcarbamoyl)cyclohexyl)thioureido)-2-(6-hydroxy-3-oxo-3H-xanthen-9-yl)benzoic acid binding to SIRT3 (unknown origin) at 50 uM measured after 2 hrs in presence of NAD+ by fluorometric method.

Experiment [2] addresses T2, NAD-dependent protein deacetylase sirtuin-2 (Homo sapiens) (UniProt Q8IXJ6).
T2 sequence (whole entry): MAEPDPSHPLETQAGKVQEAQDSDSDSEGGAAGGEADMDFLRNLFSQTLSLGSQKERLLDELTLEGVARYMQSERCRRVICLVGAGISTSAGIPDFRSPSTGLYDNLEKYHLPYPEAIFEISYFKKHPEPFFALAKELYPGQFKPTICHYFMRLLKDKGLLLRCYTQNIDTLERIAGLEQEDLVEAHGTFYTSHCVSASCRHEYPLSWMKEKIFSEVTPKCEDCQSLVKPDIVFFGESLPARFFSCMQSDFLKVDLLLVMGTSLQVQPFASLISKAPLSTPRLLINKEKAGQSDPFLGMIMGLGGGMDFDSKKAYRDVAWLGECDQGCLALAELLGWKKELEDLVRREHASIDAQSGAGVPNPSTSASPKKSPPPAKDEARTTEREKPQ
Kind of experiment: Inhibition of 5-(3-((1r,4r)-4-((5S,8S,11S,14S,17S,20S,29S)-11-((1H-imidazol-4-yl)methyl)-1,33-diamino-5-carbamoyl-17-(4-(4-(4-((4-(dimethylamino)phenyl)diazenyl)phenyl)butanamido)butyl)-8,14-bis(3-guanidinopropyl)-20-methyl-7,10,13,16,19,22,25,28-octaoxo-6,9,12,15,18,21,24,27-octaazatritriacontan-29-ylcarbamoyl)cyclohexyl)thioureido)-2-(6-hydroxy-3-oxo-3H-xanthen-9-yl)benzoic acid binding to SIRT2 (unknown origin) at 10 uM measured after 2 hrs in presence of NAD+ by fluorometric method relative to control. In a few lines:
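In the primary library screen, 384-well plates held SIRT2 with the Dabcyl-BH/H4K16 one-step FRET probe. Each compound was tested at 10 μM with 0.5% DMSO, and inhibition was taken from the fluorescence signal.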

The target of experiment [3] is T2, NAD-dependent protein deacetylase sirtuin-2 (Homo sapiens). Kind of experiment: (§1) Inhibition of p53(Myr)-AMC binding to SIRT2 (unknown origin) incubated for 3 hrs in presence of NAD+ followed by trypsin addition and measured at 5 mins interval for 20 mins by fluorometric method. To be noted: time 200.0 min.
Experiment [4] has as its target T3, NAD-dependent protein deacetylase sirtuin-2 (Homo sapiens, UniProt Q8IXJ6).
T3 sequence (Q8IXJ6 whole entry): T2 sequence (whole entry)
The experiment is described as §1.

The target of experiment [5] is T3, NAD-dependent protein deacetylase sirtuin-2. As to the kind of experiment: Inhibition of 5-(3-((1r,4r)-4-((5S,8S,11S,14S,17S,20S,29S)-11-((1H-imidazol-4-yl)methyl)-1,33-diamino-5-carbamoyl-17-(4-(4-(4-((4-(dimethylamino)phenyl)diazenyl)phenyl)butanamido)butyl)-8,14-bis(3-guanidinopropyl)-20-methyl-7,10,13,16,19,22,25,28-octaoxo-6,9,12,15,18,21,24,27-octaazatritriacontan-29-ylcarbamoyl)cyclohexyl)thioureido)-2-(6-hydroxy-3-oxo-3H-xanthen-9-yl)benzoic acid binding to SIRT2 (unknown origin) measured after 2 hrs in presence of NAD+ by fluorometric method. In a few lines:
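The second screen used the same SIRT2 one-step FRET probe conditions, validated at 2.92 nM SIRT2. Compounds were tested over a range of concentrations to check dose-dependency, and the IC50 was derived from the dose–response curve.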

Experiment [6] has the same target. Kind of experiment: Inhibition of SIRT2 deacetylation activity (unknown origin) using FLUOR DE LYS SIRT2 peptide as substrate incubated for 2 hrs in presence of NAD+ measured at 5 mins interval for 20 mins by fluorescence assay.
Experiment [7] deals with T4, NAD-dependent protein deacetylase sirtuin-1 (Homo sapiens) (UniProt Q96EB6).
T4 sequence (whole entry): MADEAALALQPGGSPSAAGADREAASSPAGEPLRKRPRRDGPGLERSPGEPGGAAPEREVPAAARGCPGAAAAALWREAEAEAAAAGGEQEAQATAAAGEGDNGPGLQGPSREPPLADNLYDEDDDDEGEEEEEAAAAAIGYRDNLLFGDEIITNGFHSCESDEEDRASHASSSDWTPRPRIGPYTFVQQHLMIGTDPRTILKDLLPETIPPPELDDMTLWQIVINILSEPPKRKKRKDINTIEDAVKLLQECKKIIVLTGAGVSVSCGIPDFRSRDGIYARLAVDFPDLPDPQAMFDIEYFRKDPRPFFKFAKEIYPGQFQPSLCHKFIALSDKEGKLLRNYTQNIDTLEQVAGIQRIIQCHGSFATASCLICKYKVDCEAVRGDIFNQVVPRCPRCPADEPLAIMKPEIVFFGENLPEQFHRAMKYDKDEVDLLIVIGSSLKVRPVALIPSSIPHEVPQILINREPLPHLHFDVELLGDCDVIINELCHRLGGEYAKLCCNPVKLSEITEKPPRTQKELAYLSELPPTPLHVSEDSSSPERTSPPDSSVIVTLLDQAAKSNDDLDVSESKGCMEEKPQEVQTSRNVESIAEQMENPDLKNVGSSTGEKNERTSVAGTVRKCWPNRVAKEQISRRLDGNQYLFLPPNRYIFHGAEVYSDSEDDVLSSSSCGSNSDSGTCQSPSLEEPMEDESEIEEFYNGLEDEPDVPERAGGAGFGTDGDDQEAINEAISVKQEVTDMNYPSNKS
Kind of experiment: Inhibition of 5-(3-((1r,4r)-4-((5S,8S,11S,14S,17S,20S,29S)-11-((1H-imidazol-4-yl)methyl)-1,33-diamino-5-carbamoyl-17-(4-(4-(4-((4-(dimethylamino)phenyl)diazenyl)phenyl)butanamido)butyl)-8,14-bis(3-guanidinopropyl)-20-methyl-7,10,13,16,19,22,25,28-octaoxo-6,9,12,15,18,21,24,27-octaazatritriacontan-29-ylcarbamoyl)cyclohexyl)thioureido)-2-(6-hydroxy-3-oxo-3H-xanthen-9-yl)benzoic acid binding to SIRT1 (unknown origin) at 50 uM measured after 2 hrs in presence of NAD+ by fluorometric method.

Experiment [8] addresses NAD-dependent protein deacylase sirtuin-6 (Homo sapiens) (UniProt Q8N6T7). Kind of experiment: Inhibition of 5-[[(1r,4r)-4-[[(1S)-4-amino-1-[[(1S,2R)-1-[[(1S)-2-[[(1S)-1-[[(1S)-1-[[(1S)-2-[[(1S,2R)-1-[[2-(carboxymethylamino)-2-oxoethyl]carbamoyl]-2-hydroxypropyl]amino]-1-(hydroxymethyl)-2-oxoethyl]carbamoyl]-5-[3-[N-methyl-4-[(4-nitrophenyl)azo]anilino]propanoylamino]pentyl]carbamoyl]-4-guanidinobutyl]amino]-1-methyl-2-oxoethyl]carbamoyl]-2-hydroxypropyl]carbamoyl]-4-oxobutyl]carbamoyl]cyclohexyl]carbamothioylamino]-2-(3-hydroxy-6-oxoxanthen-9-yl)benzoic acid binding to SIRT6 (unknown origin) at 50 uM measured after 2 hrs in presence of NAD+ by fluorometric method.
Target sequence in this assay (Q8N6T7 whole entry): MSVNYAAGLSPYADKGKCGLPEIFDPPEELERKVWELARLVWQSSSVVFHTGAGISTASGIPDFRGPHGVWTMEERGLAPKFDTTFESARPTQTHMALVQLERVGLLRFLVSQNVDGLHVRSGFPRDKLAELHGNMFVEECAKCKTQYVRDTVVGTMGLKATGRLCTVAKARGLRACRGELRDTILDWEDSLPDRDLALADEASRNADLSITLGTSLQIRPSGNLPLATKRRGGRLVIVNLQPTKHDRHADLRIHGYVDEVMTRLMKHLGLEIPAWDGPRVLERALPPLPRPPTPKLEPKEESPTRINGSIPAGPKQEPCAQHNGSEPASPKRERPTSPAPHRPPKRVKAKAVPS

The target is the same in experiment [9]. As to the kind of experiment: Inhibition of 5-[[(1r,4r)-4-[[(1S)-4-amino-1-[[(1S,2R)-1-[[(1S)-2-[[(1S)-1-[[(1S)-1-[[(1S)-2-[[(1S,2R)-1-[[2-(carboxymethylamino)-2-oxoethyl]carbamoyl]-2-hydroxypropyl]amino]-1-(hydroxymethyl)-2-oxoethyl]carbamoyl]-5-[3-[N-methyl-4-[(4-nitrophenyl)azo]anilino]propanoylamino]pentyl]carbamoyl]-4-guanidinobutyl]amino]-1-methyl-2-oxoethyl]carbamoyl]-2-hydroxypropyl]carbamoyl]-4-oxobutyl]carbamoyl]cycl ….
Target sequence in this assay (Q8N6T7 whole entry, looked up): as the sequence (Q8N6T7 whole entry) above

For `CCOC(=O)C[C@@H]1C[C@@H](C(C)C)[C@H](CNC(=O)c2cncnc2)C=C1C`, the inhibition result in experiment [1], in experiment [7] and in experiment [8] was “inactive” throughout. Moreover, the inhibition (usually the change of the read-out against control, counted positive when it falls) in [2] was > 35%; in experiment [3], “Dose-dependent effect”. The half-maximal inhibitory concentration (IC50) (in general, the midpoint of a concentration-inhibition curve) is 44.4 µM in experiment [4], 47.9 µM in experiment [5] and 5.09 µM in experiment [6].
Compound `CCCCCCCCCCCCCC(=S)NCCCC[C@H](NC(=O)[C@@H](NC(=O)[C@H](CCCNC(=N)N)NC(C)=O)[C@@H](C)CC)C(=O)N[C@@H](CCCNC(=N)N)C(=O)N[C@@H](Cc1ccc(O)cc1)C(N)=O` (Ac-RI[Lys(thiomyristoyl)]RY-NH2) registered an IC50 in experiment [9] of 0.1 µM.

Values taken from ChEMBL document CHEMBL4706730, “A Set of Highly Sensitive Sirtuin Fluorescence Probes for Screening Small-Molecular Sirtuin Defatty-Acylase Inhibitors” (ACS Med Chem Lett, 2021).
